V1R ag counter – V1a receptor agonism, counter-screen for OXTR agonists; CHO-V1R cells, Fluo-8 calcium fluorescence, agonist mode; 0% DMSO, 100% 3 nM vasopressin; 320,000 tested, 0.25% active; activation, % at 3 µM; P37288;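 active = activation above the mean activation of all tested compounds plus 3 SD, per screening run, cut at about 20% in these data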;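 also: signal is peak over basal fluorescence ratio across a 100 second FLIPR read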
Target sequence (P37288 whole entry, looked up): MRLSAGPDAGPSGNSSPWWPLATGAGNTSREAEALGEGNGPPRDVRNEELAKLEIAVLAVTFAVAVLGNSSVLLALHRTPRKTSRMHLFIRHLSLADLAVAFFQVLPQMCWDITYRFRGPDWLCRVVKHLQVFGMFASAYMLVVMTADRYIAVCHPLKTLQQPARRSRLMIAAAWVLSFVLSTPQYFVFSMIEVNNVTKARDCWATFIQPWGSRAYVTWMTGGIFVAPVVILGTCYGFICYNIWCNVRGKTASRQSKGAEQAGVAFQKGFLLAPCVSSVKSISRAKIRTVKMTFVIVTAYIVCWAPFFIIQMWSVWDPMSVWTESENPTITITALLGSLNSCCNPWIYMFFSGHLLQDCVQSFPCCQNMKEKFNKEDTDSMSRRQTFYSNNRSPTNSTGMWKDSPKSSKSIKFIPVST
OX1R antag-1 – antagonists of human orexin 1 receptor; inhibition, % at 5 µM; CHO/OX1R cells, Fluo-8 calcium fluorescence, orexin A; O43613; 330,000 tested, 0.43% active; AID 434989;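 active = inhibition above its plate's threshold, mean inhibition of all tested compounds on the plate plus 3 SD, cut at about 37% in these data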;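 also: 0% = orexin A challenge wells and 100% = SB-334867-A antagonist wells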
CHO parental Ca – counter-screen for OX1R antagonists: effect in parental CHO cells. 330,000 tested, 0.63% active. parental CHO-K1, ATP-induced calcium, Fluo-8 fluorescence. inhibition, % at 5.6 µM;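 active = inhibition above that plate's mean sample inhibition plus 3 SD, cut at about 26% in these data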;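 also: 0% = ATP-challenged DMSO wells and 100% = DMSO wells without ATP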
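Material: parental CHO cells / Compound: single nominal dose of 5.6 µM per compound / Signal: Fluo-8 fluorescence / Replicates: singlicate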
OX1R antag-2 – blocks the human orexin 1 receptor; O43613; OX1R-expressing cells, FRET antagonist read-out; inhibition, % at 6.6 µM; 330,000 tested, 1.8% active; in the data active = inhibition mostly above about 38%, no sharp cut-off; inactive = mostly below about 40%;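 also: 0% = agonist challenge alone and 100% = reference antagonist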
OXTR potentiate – potentiates the human oxytocin receptor response | P30559 | CHO-OTR cells, Fluo-8 calcium fluorescence, potentiator mode; 0% = oxytocin EC15, 100% = EC100 | activation, % at 3 µM | 320,000 tested, 0.061% active;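 active = activation above that plate's cutoff, the mean activation of tested compounds plus 3 SD, cut at about 6.6% in these data, passing the limit was not always enough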;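 also: 100% uses oxytocin at 75 nM as the full agonist control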
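System: human OTR in CHO cells / Also added: sub-maximal oxytocin, roughly EC15 / Control set: EC15 oxytocin low, 75 nM oxytocin high / Schedule: 6 min compound pre-incubation at room temperature, 100 s kinetic read / Compound: single-point 3.0 µM / Replication: singlicate / Technique: Fluo-8 calcium dye fluorescence / Read-out basis: % activation of max/min ratio relative to oxytocin controls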
OXTR agonist – agonists of human oxytocin receptor | P30559 | CHO-OTR cells, Fluo-8 calcium fluorescence; normalized: DMSO 0%, oxytocin 100% | activation, % at 3 µM | 320,000 tested, 0.32% active | AID 2435;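 active = activation above the mean of all tested compounds plus 3 SD, cutoff set per screening run, cut at about 20% in these data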;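 also: peak over basal fluorescence ratio from a 100 s FLIPR kinetic read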
OX1R Fluo8 conf – confirmation of human orexin 1 receptor antagonists | shares compounds with OX1R antag-1 | CHO/OX1R cells, orexin A calcium Fluo-8 fluorescence | inhibition, % at 5 µM | 1,100 tested, 38% active | AID 492963; in the data active = inhibition above about 29%;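 also: 0% = agonist challenge alone and 100% = reference antagonist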
CHO Ca triplic – signal in parental CHO cells, OX1R antagonist counter-screen. parental CHO-K1, ATP-induced calcium, Fluo-8 fluorescence. shares compounds with OX1R antag-1. 1,100 tested, 9.3% active. inhibition, % at 5.6 µM;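 active = inhibition above a per-plate limit, the mean inhibition of that plate's test compounds plus 3 SD, cut at about 25% in these data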;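 also: 0% = ATP challenge with DMSO and 100% = DMSO without ATP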
* marks the source's active call; other numbers are inactive results; / = no result shown. This is a sample that favours compounds with a hit; in the whole collection about 2.6% have one here.

SMILES	V1R ag counter	OX1R antag-1	CHO parental Ca	OX1R antag-2	OXTR potentiate	OXTR agonist	OX1R Fluo8 conf	CHO Ca triplic
COC(=O)c1cnn2c(C(F)(F)F)cc(-c3ccccc3)nc12	-1	-31	2	18	-1	-3	/	/
N=c1c(C(=O)NCc2ccco2)cc2c(=O)n3ccccc3nc2n1Cc1ccccc1	-1	-6	-18	63	-11	-1	/	/
O=C(NCCC1=CCCCC1)c1cc(-c2ccncc2)nc2ccccc12	0	-28	-23	37	-7	-1	/	/
CCC(C(=O)NC1CCCC1)N(C(=O)c1snc(C(N)=O)c1N)c1ccc(C)cc1C (stereo not given)	-1	-17	-18	17	0	-1	/	/
Cc1ccc(NC(=O)C(OC(=O)c2ccc(C=O)cc2)c2ccccc2)cc1Cl (stereo not given)	1	29	14	14	-12	0	32*	11
Brc1ccccc1-n1nnc(-c2nccs2)n1	-1	45	-12	22	-1	7	7	-8
Cc1ccc2c(c1)nnn2C1CCN(S(=O)(=O)c2cccc(S(=O)(=O)N(C)C)c2)CC1	11	35	22	35	-24	9	38*	25*
COc1ccccc1C(=O)COC(=O)c1ccc(N(C)C)cc1	0	30	0	34	-14	-1	9	19
CC12CC3(C)CC(C)(C1)CC(C(=O)NCc1cccnc1)(C2)C3	0	-29	-14	5	0	-2	/	/
C/C(=N\Nc1ccc(C(F)(F)F)cn1)c1ccc(S(=O)(=O)NCc2ccco2)cc1	4	30	-15	35	-9	2	4	0
CSc1cccc(NC(=O)CN(c2cc(C)ccc2C)S(C)(=O)=O)c1	2	26	1	19	-8	1	2	-15
NS(=O)(=O)c1ccc(CNC(=O)C(Cc2ccccc2)NS(=O)(=O)c2ccccc2F)cc1 (stereo not given)	-1	26	-1	-12	-8	0	-1	-6
Cc1ccccc1N(CC(=O)NCCSc1ccccn1)S(=O)(=O)c1ccccc1	0	-21	-31	40	-11	-3	/	/
COc1ccc(CC(=O)NCc2nnc(SCC(=O)Nc3ccccc3)n2C)cc1	1	-4	-7	14	-8	5	/	/
CCCNC(=O)Nc1nc2ccccc2s1	0	-17	-2	7	-14	-1	/	/
CCCN1C(=O)/C(=C/c2ccc(N3CCOCC3)cc2)NC1=S	31*	26	24	4	-35	25*	15	19
Cc1ccc(Cl)cc1N1CCN(C(=O)C2CCN(S(=O)(=O)c3cccnc3)CC2)CC1	14	21	15	32	-22	16	/	/
O=C(CNS(=O)(=O)c1ccc(Br)s1)NCCc1ccc(Cl)cc1	3	21	-7	21	-13	3	-5	-3
Cc1ccccc1NS(=O)(=O)c1cc(C(=O)NCCSC2CCCCC2)ccc1C	0	60*	-6	21	-8	-1	4	-12
COCCCNC(=O)COc1cc2c(c3oc(=O)c(C)c(C)c13)CCC(C)(C)O2	-1	-24	-14	-2	-7	-1	/	/
CC(NS(=O)(=O)c1cccc(Cl)c1)C(=O)Nc1ccc(-c2nc3ccccc3s2)cc1 (stereo not given)	6	34	-4	55	-19	3	12	-8
CC(c1cccs1)N(Cc1ccco1)C(=O)Nc1ccc(Cl)c(Cl)c1 (stereo not given)	2	44*	-2	22	-11	1	-23	-16
CN1C(=O)C2(OCC(C)([N+](=O)[O-])CO2)c2ccccc21 (stereo not given)	-1	0	-11	10	-3	-1	/	/
CCCC(C(=O)NC1CCCC1)N(Cc1ccccc1)C(=O)c1snc(C(N)=O)c1N (stereo not given)	2	-30	-16	20	2	-1	/	/

High-throughput results as filed in PubChem.
